Experimental data from different studies.
Lines come from different studies, so protocols differ.
Target: Serine/threonine-protein kinase 33 (STK33, Homo sapiens, UniProt Q9BYT3)

SMILES | observed | action | technique | concentration | quantity | value
O=C(Nc1cnn(-c2csc(C(=O)NC3COC3)c2)c1)Nc1ccccc1Cl | enzyme activity | inhibitor | – | 5 µM | remaining activity | 99.3%
FC(F)(F)Oc1cccc(-c2cnc3ccc(-c4ccncc4)nn23)c1 | enzyme activity | inhibitor | radiometric | 5 µM | activity vs control | 100%
CCS(=O)(=O)c1cc2cc(C[C@@](O)(CC(C)(C)c3ccc(F)cc3C(N)=O)C(F)(F)F)[nH]c2cn1 | cell-free assay | – | competition with immobilised ligand | 1 µM | remaining binding | 91%
Cn1cncc1C1=CN(c2ncnc3[nH]cnc23)CCS1 | enzyme activity | inhibitor | radiometric | 50 nM | inhibition | 23.6%
Cc1ccc(C(=O)Nc2ccc(CN3CCN(C)CC3)c(C(F)(F)F)c2)cc1C#Cc1cnc2cccnn12 | enzyme activity | inhibitor | – | 23.5 nM | remaining activity | 96%
Cc1nccc(COC(=O)N2C[C@@H]3[C@@H](CNC(=O)c4ccc5[nH]nnc5c4)[C@@H]3C2)n1 | cell-free assay | – | competition with immobilised ligand | 1 µM | remaining binding | 93%
COc1cc(Nc2cnc(C#N)c(O[C@H](C)CN(C)C)n2)ncc1-c1cnn(C)c1 | enzyme activity | inhibitor | radiometric | 10 µM | remaining activity | 16%
Cc1ccc(Nc2nccc(N(C)c3ccc4c(C)n(C)nc4c3)n2)cc1S(N)(=O)=O | enzyme activity | inhibitor | – | 0.3 µM | inhibition | -2%
Cn1cnc(Br)c1C1=CN(c2ncnc3[nH]cnc23)CCS1 | enzyme activity | inhibitor | radiometric | 50 nM | inhibition | 35.8%
COc1cc(-c2cn(C3CCc4ccccc4N(CC(F)(F)F)C3=O)nn2)ccc1-n1ccc(C)n1 (stereo not shown) | cell-free assay | – | competition with immobilised ligand | 1 µM | remaining binding | 100%
Cc1sc(C(=O)NC2COC2)cc1-n1cc(NC(=O)Nc2c(F)cccc2Cl)cn1 | enzyme activity | inhibitor | – | 10 µM | remaining activity | 87.6%
CCN(CC)c1ccc(C2=NNC(=O)CC2C)cc1[N+](=O)[O-] (stereo not shown) | enzyme activity | inhibitor | – | 10 µM | remaining activity | 102%
Cn1cc(Cl)c2c(Oc3c(F)cc(Nc4cc(Cl)nc(N)n4)cc3F)ccnc21 | cell-free assay | – | competition with immobilised ligand | 0.1 µM | remaining binding | 100%
CN1CC(Oc2cnc(C#N)cc2-c2ccn3nc(NC(=O)C4CC4)cc3c2)C1 | enzyme activity | inhibitor | – | 1 µM | inhibition | -3%
Cc1ccc(NC(=O)c2ccc(C)c(C(F)(F)F)c2)cc1C#Cc1nn(C2CCC(O)CC2)c2ncnc(N)c12 (stereo not shown) | cell-free assay | – | – | 10 µM | remaining signal | 109%
Cc1cc(NC(=O)c2cccc(S(F)(F)(F)(F)F)c2)cc(-n2ccn3nc(-c4cccnc4)cc23)c1 | cell-free assay | – | competition with immobilised ligand | 1 µM | remaining binding | 87.8%
Cc1ncc([N+](=O)[O-])n1C(=NO)c1ccccc1C(F)(F)F | enzyme activity | inhibitor | – | 10 µM | inhibition | 11.4%
CCCCN(CCCC)C(=O)CN1C[C@H](c2cc(OC)c3c(c2)OCO3)[C@@H](C(=O)O)[C@@H]1CC(C)(C)CCC | cell-free assay | – | competition with immobilised ligand | 1 µM | remaining binding | 100%
Nc1ncnc2occ(-c3ccc(NC(=O)Nc4cc(C(F)(F)F)ccc4F)cc3)c12 | enzyme activity | inhibitor | – | 20 µM | remaining activity | 4.3%
